Experimental data as given in ChEMBL document CHEMBL1157505, “Design and in vitro characterization of highly sst2-selective somatostatin antagonists suitable for radiotargeting” (J Med Chem, 2008).
Calls of active or inactive are those of the source. The calls are words filed in the database; no cut-off is given here.

How the values were obtained:
[1] = biological target: Somatostatin receptor type 5 (Homo sapiens, UniProt P35346); experiment: Displacement of [125I][LTT]SRIF28 from human cloned sst5 receptor by autoradiography
[2] = biological target: Somatostatin receptor type 4 (Homo sapiens, UniProt P31391); experiment: Displacement of [125I][LTT]SRIF28 from human cloned sst4 receptor by autoradiography
[3] = biological target: T1, Somatostatin receptor type 2 (Homo sapiens, UniProt P30874); experiment: Displacement of [125I][LTT]SRIF28 from human cloned sst2 receptor by autoradiography
[4] = biological target: Somatostatin receptor type 1 (Homo sapiens, UniProt P30872); experiment: Displacement of [125I][LTT]SRIF28 from human cloned sst1 receptor by autoradiography
[5] = biological target: Somatostatin receptor type 3 (Homo sapiens, UniProt P32745); experiment: Displacement of [125I][LTT]SRIF28 from human cloned sst3 receptor by autoradiography
[6] = biological target: T1, Somatostatin receptor type 2; experiment: Antagonist activity at T7 epitope tagged human cloned sst2 receptor expressed in HEK293 cells assessed as inhibition of [Tyr3]octreotide-induced receptor internalization upto 10 uM; format: functional, cell-based
Summary of the method: (§1)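 Surface T7-tagged sst2 on HEK-sst2 cells labelled with anti-T7 antibody 2 h RT in DMEM-LH, then cells exposed 30 min at 37 °C to analogue (alone up to 10 μM or with [Tyr3]-octreotide), fixed in 3% paraformaldehyde, probed with HRP anti-mouse IgG, ABTS read at OD405; surface receptor as % of untreated; mean ± SEM, three experiments in duplicate.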

[7] = biological target: T1, Somatostatin receptor type 2; experiment: Antagonist activity at T7 epitope tagged human cloned sst2 expressed in HEK293 cells assessed as intracellular calcium release upto 10 uM; format: functional, cell-based
Summary of the method: (§2)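 HEK-sst2 cells seeded on poly-D-lysine, cultured 1 day, loaded with Fluo-4NW dye (assay buffer HBSS/20 mM HEPES, 2.5 mM probenecid) 30 min 37 °C plus 30 min RT. Analogues alone up to 10 μM, or [Tyr3]-octreotide with 100-fold excess analogue; fluorescence (ex 485/em 520 nm) recorded 60 s at RT; percentage of ionomycin (25 μM) maximum over baseline; ≥3 experiments in triplicate.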

[8] = biological target: T1, Somatostatin receptor type 2; experiment: Antagonist activity at T7 epitope tagged human cloned sst2 receptor expressed in HEK293 cells assessed as inhibition of [Tyr3]octreotide-induced receptor internalization upto 10 uM by immunofluorescence-based assay; format: functional, cell-based
Summary of the method: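 Immunofluorescence microscopy with sst2-specific antibody R2-88 on HEK-sst2 cells treated 30 min with vehicle, 100 nM [Tyr3]-octreotide, 100 nM [Tyr3]-octreotide plus 100-fold excess (10 μM) analogue, or analogue alone at 10 μM; internalization scored as punctate perinuclear staining.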

[9] = biological target: T1, Somatostatin receptor type 2; experiment: Antagonist activity at T7 epitope tagged human cloned sst2 expressed in HEK293 cells assessed as [Tyr3]octreotide-induced intracellular calcium release upto 10 uM; format: functional, cell-based; summary of the method: as §2
[10] = biological target: T1, Somatostatin receptor type 2; experiment: Antagonist activity at T7 epitope tagged human cloned sst2 receptor expressed in HEK293 cells assessed as inhibition of receptor internalization upto 10 uM by ELISA; format: functional, cell-based; summary of the method: as §1

T1 sequence (P30874 whole entry): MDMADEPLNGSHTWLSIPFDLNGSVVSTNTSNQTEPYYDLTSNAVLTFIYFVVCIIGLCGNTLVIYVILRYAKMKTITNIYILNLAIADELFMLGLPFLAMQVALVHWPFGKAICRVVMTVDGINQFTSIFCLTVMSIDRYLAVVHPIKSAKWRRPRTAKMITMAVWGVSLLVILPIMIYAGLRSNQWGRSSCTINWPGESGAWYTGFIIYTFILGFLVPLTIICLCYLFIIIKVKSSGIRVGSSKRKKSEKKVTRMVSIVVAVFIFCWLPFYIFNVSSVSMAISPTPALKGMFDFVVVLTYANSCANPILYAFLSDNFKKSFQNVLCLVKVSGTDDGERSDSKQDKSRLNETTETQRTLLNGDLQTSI
Sequence of Somatostatin receptor type 5 (P35346 whole entry): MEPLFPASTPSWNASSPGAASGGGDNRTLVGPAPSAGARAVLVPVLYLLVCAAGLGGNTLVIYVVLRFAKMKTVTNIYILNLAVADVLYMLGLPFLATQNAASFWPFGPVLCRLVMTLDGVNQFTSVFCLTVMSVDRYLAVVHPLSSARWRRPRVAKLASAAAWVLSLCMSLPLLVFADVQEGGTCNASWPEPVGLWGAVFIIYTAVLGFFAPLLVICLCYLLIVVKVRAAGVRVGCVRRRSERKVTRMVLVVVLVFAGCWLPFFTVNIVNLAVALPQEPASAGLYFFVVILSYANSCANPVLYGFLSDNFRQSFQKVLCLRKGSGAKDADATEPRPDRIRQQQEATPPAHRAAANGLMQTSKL
Sequence of Somatostatin receptor type 3 (P32745 whole entry): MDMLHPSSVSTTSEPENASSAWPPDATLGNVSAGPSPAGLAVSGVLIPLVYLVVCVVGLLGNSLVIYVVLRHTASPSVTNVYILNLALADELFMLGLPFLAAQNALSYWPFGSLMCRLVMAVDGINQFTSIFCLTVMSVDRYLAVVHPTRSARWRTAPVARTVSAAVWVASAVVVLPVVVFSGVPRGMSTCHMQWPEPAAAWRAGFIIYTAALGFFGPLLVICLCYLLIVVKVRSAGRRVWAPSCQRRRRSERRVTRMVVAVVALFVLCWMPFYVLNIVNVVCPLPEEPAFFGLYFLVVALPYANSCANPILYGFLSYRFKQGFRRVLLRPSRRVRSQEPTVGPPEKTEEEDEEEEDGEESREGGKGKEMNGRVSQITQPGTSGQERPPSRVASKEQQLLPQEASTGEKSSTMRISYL
Sequence of Somatostatin receptor type 4 (P31391 whole entry): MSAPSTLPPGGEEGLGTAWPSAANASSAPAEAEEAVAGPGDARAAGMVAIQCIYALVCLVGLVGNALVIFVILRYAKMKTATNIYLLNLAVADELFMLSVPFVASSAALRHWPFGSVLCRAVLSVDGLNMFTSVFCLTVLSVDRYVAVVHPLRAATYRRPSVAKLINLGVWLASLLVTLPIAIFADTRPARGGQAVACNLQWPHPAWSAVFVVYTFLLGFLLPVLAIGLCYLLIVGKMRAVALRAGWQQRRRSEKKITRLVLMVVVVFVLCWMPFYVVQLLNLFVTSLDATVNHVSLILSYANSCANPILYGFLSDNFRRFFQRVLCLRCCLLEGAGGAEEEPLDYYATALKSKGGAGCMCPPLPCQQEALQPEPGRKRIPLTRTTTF
Sequence of Somatostatin receptor type 1 (P30872 whole entry): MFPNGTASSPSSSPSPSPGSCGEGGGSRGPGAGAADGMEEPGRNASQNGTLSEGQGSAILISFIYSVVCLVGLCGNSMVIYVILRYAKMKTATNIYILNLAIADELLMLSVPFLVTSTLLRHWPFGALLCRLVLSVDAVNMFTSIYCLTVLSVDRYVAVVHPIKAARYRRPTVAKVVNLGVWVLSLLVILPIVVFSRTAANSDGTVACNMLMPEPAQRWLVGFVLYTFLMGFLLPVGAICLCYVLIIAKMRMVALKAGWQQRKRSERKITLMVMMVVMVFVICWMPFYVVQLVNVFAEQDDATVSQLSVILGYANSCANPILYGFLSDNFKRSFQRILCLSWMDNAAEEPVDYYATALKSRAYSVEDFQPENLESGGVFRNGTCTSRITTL

How did the IC50 [1] turn out when C[C@@H](O)[C@@H]1NC(=O)[C@H](CCCCN)NC(=O)[C@@H](Cc2ccc(NC(N)=O)cc2)NC(=O)[C@H](Cc2ccc(NC(=O)[C@@H]3CC(=O)NC(=O)N3)cc2)NC(=O)[C@H](NC(=O)[C@H](Cc2ccc(Cl)cc2)NC(=O)CN2CCN(CC(=O)O)CCN(CC(=O)O)CCN(CC(=O)O)CC2)CSSC[C@@H](C(=O)N[C@@H](Cc2ccc3ccccc3c2)C(N)=O)NC1=O was run?
Its IC50 is > 1000 nM.

And the IC50 [2]?
Its IC50 is > 1000 nM.

And the IC50 [3]?
The IC50 was 1.7 nM.

And the IC50 [4]?
Its IC50 is > 1000 nM.

What about the IC50 [5] of the same compound?
The IC50 was > 1000 nM.

Which results are given for C[C@@H](O)[C@@H]1NC(=O)[C@H](CCCCN)NC(=O)[C@@H](Cc2ccc(NC(N)=O)cc2)NC(=O)[C@H](Cc2ccc(O)cc2)NC(=O)[C@H](NC(=O)[C@@H](Cc2ccc([N+](=O)[O-])cc2)NC(=O)CN2CCN(CC(=O)O)CCN(CC(=O)O)CCN(CC(=O)O)CC2)CSSC[C@@H](C(=O)N[C@H](Cc2ccc(O)cc2)C(N)=O)NC1=O?
Activity [6]: Active; Activity [7]: inactive; Activity [8]: Active; Activity [9]: Active

C[C@@H](O)[C@@H]1NC(=O)[C@H](CCCCN)NC(=O)[C@@H](Cc2c[nH]c3ccccc23)NC(=O)[C@H](Cc2ccc(O)c(I)c2)NC(=O)[C@H](NC(=O)[C@@H](Cc2ccc([N+](=O)[O-])cc2)NC(=O)CN2CCN(CC(=O)O)CCN(CC(=O)O)CCN(CC(=O)O)CC2)CSSC[C@@H](C(=O)N[C@H](Cc2ccc(O)cc2)C(N)=O)NC1=O was tested. Which Activity [6] did it give?
The Activity was “Active”.

What about the Activity [7] of the same compound?
Its Activity is “inactive”.

What about the Activity [8] of the same compound?
The Activity was “Active”.

And the Activity [10]?
Its Activity is “inactive”.

And the Activity [9]?
The Activity was “Active”.

Which results are given for C[C@@H](O)[C@@H]1NC(=O)[C@H](CCCCN)NC(=O)[C@@H](Cc2ccc(NC(N)=O)cc2)NC(=O)[C@H](Cc2ccc(NC(=O)[C@@H]3CC(=O)NC(=O)N3)cc2)NC(=O)[C@H](NC(=O)[C@@H](N)Cc2ccc(Cl)cc2)CSSC[C@@H](C(=O)N[C@@H](Cc2ccc3ccccc3c2)C(N)=O)NC1=O?
IC50 [1]: > 1000 nM; IC50 [2]: > 1000 nM; IC50 [3]: 2.4 nM; IC50 [4]: > 1000 nM; IC50 [5]: 83 nM

For C[C@@H](O)[C@@H]1NC(=O)[C@H](CCCCN)NC(=O)[C@@H](Cc2ccc(NC(N)=O)cc2)NC(=O)[C@H](Cc2ccc(NC(=O)[C@@H]3CC(=O)NC(=O)N3)cc2)NC(=O)[C@H](NC(=O)[C@@H](Cc2ccc(Cl)cc2)NC(=O)CN2CCN(CC(=O)O)CCN(CC(=O)O)CCN(CC(=O)O)CC2)CSSC[C@@H](C(=O)N[C@H](Cc2ccc(O)cc2)C(N)=O)NC1=O, which Activity [6] is on record?
The Activity was “Active”.

And the Activity [7]?
The Activity was “inactive”.

And the Activity [8]?
The Activity was “Active”.

What about the Activity [9] of the same compound?
Its Activity is “Active”.
